This is an account of results in ChEMBL document CHEMBL4152378, “Discovery of a Branched Peptide That Recognizes the Rev Response Element (RRE) RNA and Blocks HIV-1 Replication” (J Med Chem, 2018).

Calls of active or inactive are those of the source. No cut-off for these calls is given here.

A short description of data set [1]: Binding affinity to HIV1 rev response element 2B RNA in presence of 10-fold excess RRE DNA by 2-AP based displacement assay. Details: species or system Human immunodeficiency virus 1. Summed up:
(§1)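 2-AP-labeled RRE IIB (0.1 μM) refolded at 95 °C 3 min, snap-cooled; titrated with peptide 0–20 μM in 10 mM potassium phosphate, 100 mM KCl, 1 mM MgCl2, 20 mM NaCl, pH 7.0; excitation 310 nm, emission decrease at 372 nm; Kd from Hill fit; at least duplicate, SD. Competition lines include 10-fold excess unlabeled RNA/DNA competitor.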

Data set [2] can be described thus: Binding affinity to HIV1 RRE RNA in HEK293T cells transfected with HIV1 CMV driven GagPol-RRE plasmid assessed as reduction in Rev-RRE dependent nuclear export by measuring intracellular p24 levels after 48 hrs by ELISA relative to control. Type of data set: cell-based. To be noted: Human immunodeficiency virus 1, HEK-293T. For orientation: In an ELISA, binding on a coated surface is turned into a signal by an enzyme label.

Data set [3] can be described thus: Cytotoxicity against HEK293T cells assessed as reduction in cell viability after 48 hrs by MTT assay. Type of data set: cell-based, HEK-293T. To be noted: human. Put shortly:
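MTT run in parallel with the transfected HEK 293T reporter set-up; ~48 h post-transfection MTT (5 mg/mL stock in PBS) added, 4 h at 37 °C; solubilized overnight with 10% SDS/0.01 N HCl; absorbance 570 nm; mean ± SD.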
(In general: Formazan colour is commonly taken as a measure of viable cells.)

The nature of data set [4]: Binding affinity to HIV1 rev response element 2B RNA by 2-AP based displacement assay. Details: species or system Human immunodeficiency virus 1. Put shortly: as §1
The subject of data set [5] is Human immunodeficiency virus 1. Nature of the data set: Binding affinity to [32P]-labeled HIV-rev response element 2B RNA assessed as protection of upper stem region from cleavage by RNase VI incubated for 10 mins up to 20 uM by autoradiography based nuclease protection assay. Summed up:
(§2)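 5'-32P RRE IIB (10 nM) with 200 nM unlabeled RRE IIB refolded (95 °C 3 min, ice); incubated with peptide 0–20 μM on ice 4 h in 10 mM Tris pH 7, 100 mM KCl, 10 mM MgCl2; digested on ice with RNase V1 (0.002 U, 10 min) or RNase A (20 ng, 1 h); 12% denaturing PAGE, autoradiography.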

For data set [6], the system named is Human immunodeficiency virus 1. Nature of the data set: Binding affinity to HIV1 RRE RNA in HEK293T cells transfected with HIV1 CMV driven GagPol-RRE plasmid assessed as reduction in Rev-RRE dependent nuclear export by measuring intracellular p24 levels at 70 uM after 48 hrs by ELISA relative to control. Type of data set: cell-based. Summed up: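 HEK 293T cells transfected with Rev and CMV-driven GagPol-RRE plasmids plus luciferase control; peptides added 5 h after transfection at 70 μM; cells lysed ~48 h post-transfection and intracellular p24 quantified by ELISA as percent inhibition.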

Data set [7] deals with Human immunodeficiency virus 1. Nature of the data set: Binding affinity to HIV1 234 nucleotide NL4-3 5'-RRE RNA assessed as protection of secondary Rev binding sites from cleavage by […] incubated for 1 hr by SHAPE analysis.
The nature of data set [8]: Binding affinity to HIV1 rev response element 2B RNA in presence of 10-fold excess TAR RNA by 2-AP based displacement assay. On the set-up: species or system Human immunodeficiency virus 1. Put shortly:
as §1

Data set [9] deals with Human immunodeficiency virus 1. Nature of the data set: Binding affinity to [32P]-labeled HIV-rev response element 2B RNA assessed as protection of internal loop region from cleavage by RNase A incubated for 1 hr up to 20 uM by autoradiography based nuclease protection assay. Summed up:
as §2

The nature of data set [10]: Binding affinity to HIV1 rev response element 2B RNA in presence of 10-fold excess no bulge RRE RNA by 2-AP based displacement assay. On the set-up: species or system Human immunodeficiency virus 1. Put shortly:
as §1

Broadly, the Kd is the equilibrium constant for the complex coming apart. One may read the IC50 as the concentration needed to halve the response being measured. By CC50 is commonly meant the concentration at which the toxic effect on the cells reaches its halfway point. What is called inhibition is how much of the control response was suppressed. For the molecule `N=C(N)N[C@@H]1C[C@H](C(=O)N[C@@H](Cc2ccc(O)cc2)C(N)=O)N(C(=O)CN(CCNC(=O)[C@H](CCCCNC(=O)c2cnccn2)NC(=O)[C@H](CCCCNC(=O)[C@H]2C[C@@H](N)CN2C(=O)CN(CCNC(=O)CN(CCN)C(=O)Cn2cnc3c(=O)[nH]c(N)nc32)C(=O)Cn2cnc3c(=O)[nH]c(N)nc32)NC(=O)[C@H]2C[C@@H](N)CN2C(=O)CN(CCNC(=O)CN(CCN)C(=O)Cn2cnc3c(=O)[nH]c(N)nc32)C(=O)Cn2cnc3c(=O)[nH]c(N)nc32)C(=O)Cn2cnc3c(=O)[nH]c(N)nc32)C1`, the equilibrium dissociation constant (Kd) in [1] worked out at 0.99 µM; in data set [4] it was 0.88 µM; in data set [8], 3.09 µM; in data set [10], 2.04 µM. Also, in [2], the half-inhibitory concentration (IC50) worked out at 15.4 µM. Besides, the CC50 at 48 h in data set [3] stood at 135 µM. The result in data set [5], in data set [7] and in data set [9] was Active. Besides, the inhibition in data set [6] is over 50%.

Take `N=C(N)N[C@@H]1C[C@H](C(=O)NCCCC[C@H](NC(=O)[C@H]2C[C@@H](NC(=N)N)CN2C(=O)[C@H]2C[C@@H](N)CN2C(=O)[C@H]2C[C@@H](NC(=N)N)CN2)C(=O)N[C@@H](CCCCNC(=O)c2cnccn2)C(=O)N[C@@H](CCCCNC(=O)c2cnccn2)C(=O)NCCN(CC(=O)N[C@@H](Cc2ccc(O)cc2)C(N)=O)C(=O)Cn2cnc3c(=O)[nH]c(N)nc32)N(C(=O)[C@H]2C[C@@H](N)CN2C(=O)[C@H]2C[C@@H](NC(=N)N)CN2)C1`: in data set [4], the Kd worked out at 1.12 µM. Besides, in data set [6], the inhibition is over 50%.

In the case of `N=C(N)N[C@@H]1C[C@H](C(=O)NCCN(CC(=O)N[C@@H](CCCCNC(=O)c2ccc(B(O)O)cc2)C(=O)N[C@@H](Cc2ccc(O)cc2)C(N)=O)C(=O)Cn2cnc3c(=O)[nH]c(N)nc32)N(C(=O)[C@H](CCCCNC(=O)[C@H]2C[C@@H](NC(=N)N)CN2C(=O)[C@H]2C[C@@H](NC(=N)N)CN2C(=O)[C@H]2C[C@@H](N)CN2)NC(=O)[C@H]2C[C@@H](NC(=N)N)CN2C(=O)[C@H]2C[C@@H](NC(=N)N)CN2C(=O)[C@H]2C[C@@H](N)CN2)C1`, binding in data set [4] was put at a Kd of 0.41 µM. Besides, the inhibition in data set [6] was over 50%.
